Consider 13 molecules from ChEMBL document CHEMBL4619720, “Synthesis and biological evaluation of new antioxidant and antiproliferative chalcogenobiotin derivatives for bladder carcinoma treatment” (Bioorg Med Chem, 2020).

Structures are written as SMILES. Calls of active or inactive are those of the source. No cut-off for these calls is given here.

Data set [1] is described as follows: Cytotoxicity against human leukocytes assessed as reduction in cell viability at 100 uM after 3 hrs by Trypan blue exclusion assay. The gist of the method: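 Leukocytes isolated from heparinized venous blood of healthy donors, 2 × 10^6/mL. Incubated 3 h in Hank's buffer with 10% human plasma containing DMSO (0.5%), compounds (100 µM) or t-butyl hydroperoxide (1 mM) as positive control. Three independent experiments.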

For data set [2], the system named is 5637. As to the kind of experiment: Cell cycle arrest in human 5637 cells assessed as accumulation at G2/M phase at 12.5 uM after 24 hrs by propidium-iodide staining based flow cytometry. Format: functional. The gist of the method:
(§1)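 5637 cells treated 24 h at 12.5 µM alongside untreated controls. DNA content measured by propidium iodide staining and flow cytometry. Triplicate treatments; analysis by two-way ANOVA with t-tests, p < 0.05.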

Data set [3] concerns 5637. As to the kind of experiment: Antiproliferative activity against human 5637 cells assessed as inhibition of cell growth at 0.4 uM to 50 uM by MTT assay. It counts as functional, cell-based. The note with it: TDE = time-dependent effect. The method in brief:
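5637 bladder carcinoma cells in DMEM/10% FBS at 37 °C, 5% CO2, log phase, seeded 2 × 10^4 per well for 24 h. Compound exposure 0.4–50 µM for 24 or 48 h, DMSO ≤0.5%. MTT (5 mg/mL in PBS) 3 h at 37 °C, formazan dissolved in DMSO, read at 492 nm. Inhibition % = [1 − Abs treated/Abs control] × 100; IC50 by nonlinear regression; three independent experiments.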
(Tetrazolium assays rely on reduction of a dye to a coloured formazan, in cell work by metabolically active cells.)

Data set [4] is described as follows: Antioxidant activity assessed as GPx-like activity to decompose hydrogen peroxide at 450 uM measured for 20 mins by spectrophotometer method. Format: functional. The gist of the method:
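GPx-mimic assay with thiophenol replacing glutathione. Ethanol, thiophenol 2.5 mM and compound (final 0–450 µM; t1/2 also taken at 55 µM) or DMSO blank, started with H2O2 2.3 mM. […] followed at 305 nm for 20 min. Ebselen and diphenyl diselenide at 55 µM as references; three independent experiments.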

The nature of data set [5]: Antioxidant activity assessed as inhibition of Fe(II)-induced lipid peroxidation after 30 mins by TBARS assay. Format: functional. The method in brief: (§2)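 Lipid peroxidation system: phosphatidylcholine 0.4 mg, FeSO4 55 µM, Tris-HCl pH 7.4 and compound (final 0–200 µM), 30 min at 37 °C. Then acetic acid buffer pH 3.4 plus 0.22% thiobarbituric acid, 1 h at 100 °C, n-butanol extraction of pink chromogen. IC50 from concentration curves; α-tocopherol and diphenyl diselenide as references; three independent experiments.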

Data set [6] is described as follows: Antioxidant activity assessed as half life of DPPH radical scavenging activity at 500 uM for 180 mins measured every 30 mins relative to control. Format: functional. The gist of the method:
(§3)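 Test compounds mixed with 0.3 mM DPPH in ethanol; single-point screen at 1 mM, time course at final 500 µM. Absorbance at 518 nm read every 30 min over 180 min. Positive controls were BHT (final 500 µM) and diphenyl diselenide (final 2 mM); t1/2 is the time to scavenge 50% of DPPH. DMSO vehicle; three independent experiments.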

Data set [7] is described as follows: Antioxidant activity assessed as inhibition of Fe(II)-induced lipid peroxidation at 200 uM after 30 mins by TBARS assay. It counts as functional. The method in brief:
as §2

A short description of data set [8]: Antioxidant activity assessed as DPPH radical scavenging activity at 1 mM for 180 mins measured every 30 mins relative to control. Format: functional. The gist of the method: as §3
For orientation: DPPH is a stable violet radical that fades when it is reduced.

In data set [9] the test system is 5637. As to the kind of experiment: cells. The note with it: Homo sapiens, 5637, 48 h.
Data set [10] deals with 5637. As to the kind of experiment: cells. The note with it: Homo sapiens, 5637, 24 h.
The nature of data set [11]: Antioxidant activity assessed as half life of GPx-like activity to decompose hydrogen peroxide at 55 uM measured for 20 mins by spectrophotometer method.
For data set [12], the system named is 5637. As to the kind of experiment: Antiproliferative activity against human 5637 cells assessed as inhibition of cell growth at 0.4 uM to 50 uM after 48 hrs by MTT assay. Format: functional, cell-based. The method in brief:
(§4)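 Human bladder carcinoma 5637 cells, grown in DMEM with 10% FBS at 37 °C under 5% CO2, were seeded at 2 × 10^4 cells/well and cultured 24 h. Medium was then replaced with compound in DMEM/FBS, DMSO ≤0.5%, for 24 or 48 h. MTT was added for 3 h, formazan dissolved in DMSO, and OD read at 492 nm. Inhibition % = [1 − Abs treated/Abs control] × 100; three independent experiments.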

For data set [13], the system named is 5637. As to the kind of experiment: Antiproliferative activity against human 5637 cells assessed as inhibition of cell growth at 0.4 uM to 50 uM after 24 hrs by MTT assay. Format: functional, cell-based. The gist of the method:
as §4

A short description of data set [14]: Toxicity in Swiss mouse assessed as effect on alkaline phosphatase activity at 100 umol/kg, sc administration and measured for 7 days. Format: organism-based. The note with it: in vivo, 168 h. The gist of the method: (§5)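 Adult male Swiss mice (25–30 g), n = 4 per group, given a single subcutaneous dose of 100 µmol/kg or DMSO 1 mL/kg. Monitored by closed-circuit TV for 168 h, with body weight, food and water intake recorded daily. Killed by decapitation at day 7; blood urea, creatinine, AST, ALT and alkaline phosphatase measured.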

A short description of data set [15]: Toxicity in Swiss mouse assessed as effect on alanine aminotransferase level at 100 umol/kg, sc administration and measured for 7 days. Format: organism-based. The note with it: in vivo, 168 h. The gist of the method:
as §5

A short description of data set [16]: Toxicity in Swiss mouse assessed as increase in aspartate aminotransferase level in plasma at 100 umol/kg, sc administration and measured for 7 days. It counts as organism-based. Conditions: in vivo, 168 h. The method in brief:
as §5

A short description of data set [17]: Toxicity in Swiss mouse assessed as creatinine level in plasma at 100 umol/kg, sc administration and measured for 7 days. Format: organism-based. Conditions: in vivo, 168 h. The method in brief: as §5
Data set [18] is described as follows: Toxicity in Swiss mouse assessed as survival rate at 100 umol/kg, sc administration and measured for 7 days. Conditions: in vivo, 168 h. It counts as organism-based. The method in brief:
as §5

Data set [19] is described as follows: Toxicity in Swiss mouse assessed as urea level in plasma at 100 umol/kg, sc administration and measured for 7 days. It counts as organism-based. Conditions: in vivo, 168 h. The method in brief: as §5
Data set [20] has as its system CHO-K1. As to the kind of experiment: Cytotoxicity against CHOK1 cells assessed as inhibition of cell growth after 48 hrs by MTT assay relative to control. It counts as cell-based. Conditions: Cricetulus griseus, CHO-K1, 48 h. The method in brief: (§6)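 CHO-K1 cells exposed to 0.4–50 µM for 24 and 48 h, then MTT reduction assay. Growth inhibition relative to control; IC50 by nonlinear regression; three independent experiments.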

Data set [21] has as its system CHO-K1. As to the kind of experiment: Cytotoxicity against CHOK1 cells assessed as inhibition of cell growth after 24 hrs by MTT assay relative to control. Format: cell-based. Conditions: Cricetulus griseus, CHO-K1, 24 h. The gist of the method: as §6
For data set [22], the system named is 5637. As to the kind of experiment: Cell cycle arrest in human 5637 cells assessed as accumulation at S-phase at 12.5 uM after 24 hrs by propidium-iodide staining based flow cytometry. Format: functional. The gist of the method: as §1
(In flow cytometry, cells or beads pass a laser one at a time.)

A short description of data set [23]: Cytotoxicity against human leukocytes assessed as reduction in cell viability at 1 mM after 3 hrs by Trypan blue exclusion assay. Conditions: 1000 µM.
Data set [24] is described as follows: Cytotoxicity against CHOK1 cells assessed as inhibition of cell growth at 12.5 uM after 24 hrs by MTT assay relative to control. It counts as cell-based, Cricetulus griseus. The note with it: chinese hamster, CHO-K1 cells. The method in brief: as §6
For data set [25], the system named is CHO-K1. As to the kind of experiment: Cytotoxicity against CHOK1 cells assessed as inhibition of cell growth at 0.4 uM to 50 uM after 48 hrs by MTT assay. Format: cell-based, Cricetulus griseus. Conditions: chinese hamster, cho-k1, 48 h. The method in brief:
as §6

For data set [26], the system named is CHO-K1. As to the kind of experiment: Cytotoxicity against CHOK1 cells assessed as inhibition of cell growth at 0.4 uM to 50 uM after 24 hrs by MTT assay. Format: cell-based, Cricetulus griseus. The note with it: chinese hamster, cho-k1, 24 h. The gist of the method: as §6

One may read the inhibition as the change of the read-out against control, counted positive when it falls. By IC50 is commonly meant the concentration at which inhibition is half-maximal. Consider `O=C1N[C@H]2[C@H](CS[C@H]2CCCCC(=O)OCCCCC[Te]c2ccccc2)N1`, for which the values for the Activity entry in data set [1] and in data set [8] were “Non-Toxic” and 50%, respectively. In addition, the result (in the data set on 5637 [2]; in data set [4]) was Active. Besides, in the data set on 5637 [3], the inhibition entry is “Tde”. Moreover, the half-maximal inhibitory concentration (IC50) in data set [5] was 1.33 µM; in the data set on 5637 [9], 6.71 µM; in the data set with 5637 [10], 7.63 µM. For the same molecule, the T1/2 was 23 min in data set [6] and 38.9 min in data set [11]. Also, in [7], the inhibition entry was “Active”.
In the case of `COc1ccc([Se]CCCCOC(=O)CCCC[C@@H]2SC[C@@H]3NC(=O)N[C@@H]32)cc1`, the inhibition result in the data set with 5637 [12] and in the data set on 5637 [13] was “inactive” each time.
`Cc1c(C)c2c(c(C)c1O)CC[C@@](C)(CCC[C@H](C)CCC[C@H](C)CCCC(C)C)O2` [ALPHA-TOCOPHEROL]: in data set [5], the 50% inhibitory concentration (IC50) came out at 60.3 µM. For the same molecule, the inhibition entry in [7] was “Active”.
As for `O=C1N[C@H]2[C@H](CS[C@H]2CCCCC(=O)OCCCC[Te]c2ccccc2)N1`, the Activity result in [14] is given as “Non-Toxic”; in [15] it was “Non-Toxic”; in data set [16], “Toxic”; in data set [17], “Non-Toxic”; in data set [18] it was “Non-Toxic”; in data set [19], “Non-Toxic”. Further, the values for the Activity result in data set [1] and in data set [8] were “Non-Toxic” and 50%, respectively. Also, the IC50 stood at 34.2 µM in the data set with CHO-K1 [20]; 70 µM with CHO-K1 [21]; 5 µM in data set [5]; 4.73 µM in the data set on 5637 [9]; 5.8 µM with 5637 [10]. The result (in the data set on 5637 [22]; in [4]) was Active. Besides, the inhibition entry in the data set with 5637 [3] is “Tde”. Besides, the results for the T1/2 in [6] and in data set [11] were 18 min and 15.8 min, respectively. In data set [7], the inhibition entry is “Active”.
Turning to `Cc1ccc([Se]CCCCOC(=O)CCCC[C@@H]2SC[C@@H]3NC(=O)N[C@@H]32)cc1`, the inhibition entry with 5637 [12] and in the data set with 5637 [13] was “inactive” each time.
Regarding `CC(C)(C)OO` [TERT-BUTYL HYDROPEROXIDE], in [23], the Activity result is reported as “Toxic”.
Consider `O=c1c2ccccc2[se]n1-c1ccccc1`, for which, in data set [11], the T1/2 came out at 56 min.
Consider `O=C1N[C@H]2[C@H](CS[C@H]2CCCCC(=O)OCCCC[Se]c2ccc(Cl)cc2)N1`, for which the inhibition result in the data set with 5637 [12] and with 5637 [13] was “inactive” in each case.
For `O=C1N[C@H]2[C@H](CS[C@H]2CCCCC(=O)OCCCC[Se]c2ccccc2)N1`, the inhibition entry in the data set with 5637 [12] and in the data set on 5637 [13] was “inactive” each time.
On to `CCCCCCC[Te]c1ccccc1`, for which the inhibition at 24 h, 12.5 µM in [24] amounted to 50%.
`c1ccc([Se][Se]c2ccccc2)cc1`: in data set [4], the outcome was Active. In data set [5], the half-maximal inhibitory concentration (IC50) turned out to be 248 µM. For the same molecule, the T1/2 was greater than 180 min in [6] and 120 min in data set [11]. For the same molecule, in data set [7], the inhibition entry was “Active”.
Consider `O=C(O)CCCC[C@@H]1SC[C@@H]2NC(=O)N[C@@H]21` [BIOTIN], for which the Activity result in the data set on CHO-K1 [25] and in the data set on CHO-K1 [26] was “Non-Toxic” each time. In addition, the inhibition result with 5637 [12] and in the data set with 5637 [13] was “inactive” each time.
Turning to `Cc1cc(C(C)(C)C)c(O)c(C(C)(C)C)c1`, the T1/2 in data set [6] was determined as 20.7 min.
